Measurements reported in article PMC3535304 (Bioorganic & medicinal chemistry, 2012).
“Also recorded” adds a separate entry of the source. Where two headings read alike, the source gives them in different places.

What was measured:
HT-29 cells [1] = assay: In vitro antiproliferative assay; type: cell-based, human; conditions: 3d vs 2d, 3e vs 2e
cyclin B = assay: Western blot analysis in HeLa cells; type: cell-based, human; conditions: 48 h
Summary of the method: (§1)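 HeLa cells were exposed to test compound for 24 or 48 h, washed in cold PBS, and lysed on ice for 30 min. Cleared lysate (20 μg protein, BCA) was run on 7.5–15% SDS-PAGE and moved to PVDF. Primary antibodies (2 h, room temperature) were procaspase-2, cleaved caspase-8, cleaved caspase-3, PARP and cyclin B1, followed by peroxidase secondary and ECL. Membranes were reprobed for β-actin.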

HeLa cells [2] = assay: Flow cytometric analysis of cell cycle distribution; type: cell-based, human; conditions: 24 h, range tested 31 to 500 nM
Summary of the method: (§2)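 Exponentially growing cells (5 × 10⁵) were treated 24 h with test compound at 31–500 nM. They were then fixed in ice-cold 70% ethanol and treated with lysis buffer containing RNase A and 0.1% Triton X-100. DNA was stained with propidium iodide and content measured by flow cytometry, with cycle phases taken from DNA histograms. Mean ± SEM of three independent experiments.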

[3] = system: six human cancer cell lines (HeLa, A549, HL-60, Jurkat, MCF-7, HT-29); assay: Antiproliferative activity across the panel of six human cancer cell lines; type: cell-based; conditions: read-out: IC50 values against the six cell lines (range)
Summary of the method: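 Jurkat and HL-60 cells were grown in RPMI-1640; MCF-7, A549, HeLa and HT-29 in DMEM; all media had 10% FBS plus penicillin/streptomycin. Cells were seeded at 8 × 10³/well, held 18 h at 37 °C in 5% CO₂, then given fresh medium with test compound (DMSO stocks, ≤0.25% final) for 72 h. Viability was read by MTT. […] Mean ± SE, ≥3 experiments.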

caspase-3 = assay: Western blot analysis in HeLa cells; type: cell-based, human; conditions: 24 and 48 h
Summary of the method: as §1

HeLa cells [4] = assay: Annexin-V/PI apoptosis assay; type: cell-based, human; conditions: 250 or 500 nM, 24 or 48 h
Summary of the method: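 HeLa cells exposed to test compound for 24 or 48 h, then labelled with annexin-V-FITC (kit protocol) and propidium iodide together. Red (PI) and green (FITC) fluorescence read by flow cytometry. Maximum DMSO 0.25%. Mean ± SEM of three independent experiments.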

caspase-9 = assay: Western blot analysis in HeLa cells; type: cell-based, human; conditions: data not shown
[5] = system: mitochondrial polarization and ROS production; assay: Mitochondrial functions; type: cell-based; conditions: data not shown
caspase-2 = assay: Western blot analysis in HeLa cells; type: cell-based, human; conditions: 24 or 48 h
Summary of the method: as §1

caspase-8 = assay: Western blot analysis in HeLa cells; type: cell-based, human; conditions: 24 or 48 h
Summary of the method: as §1

CEM^Vbl100 cells = assay: Cell growth inhibition, drug resistant cell line; type: cell-based; conditions: Homo sapiens, CEM/VBL100, read-out: IC50 (cell growth inhibition)
Summary of the method: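 Growth inhibition was read by MTT after 72 h exposure to a range of test-compound concentrations at 37 °C in 5% CO₂. DMSO was ≤0.25% final.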

CEM cells = assay: Cell growth inhibition, parental line of drug resistant pair; type: cell-based; conditions: Homo sapiens, CCRF-CEM, read-out: IC50 (cell growth inhibition)
HeLa cells [6] = conditions: read-out: IC50 (cell growth inhibition), mean ± SE, ref [12]; cited from earlier work
Jurkat cells [7] = conditions: read-out: IC50 (cell growth inhibition), mean ± SE, ref [12]; cited from earlier work
HT-29 cells [8] = conditions: read-out: IC50 (cell growth inhibition); HT-29, mean ± SE; ref [12]; cited from earlier work
HL-60 cells = conditions: read-out: IC50 (cell growth inhibition); HL-60, mean ± SE; ref [12]; cited from earlier work
A549 cells = conditions: read-out: IC50 (cell growth inhibition), cited from earlier work
MCF-7 cells [9] = conditions: read-out: IC50 (cell growth inhibition); MCF-7, mean ± SE; ref [12]; cited from earlier work
bovine brain tubulin = bovine brain tubulin (Bos taurus, UniProt P81947+Q6B856); assay: Inhibition of tubulin polymerization; type: biochemical; conditions: read-out: Tubulin assembly IC50; tubulin at 10 μM, 20 min incubation
LoVo^Doxo cells = conditions: IC50 LoVo^Doxo / IC50 LoVo; ref [8]; cited from earlier work
LoVo cells = conditions: read-out: IC50 (cell growth inhibition), ref [8]; cited from earlier work
A549-T12 cells = conditions: ref [8], cited from earlier work
Jurkat cells [10] = assay: Flow cytometric analysis of cell cycle distribution; type: cell-based, human; conditions: 24 h
Summary of the method: as §2

Jurkat cells [11] = assay: In vitro antiproliferative assay; type: cell-based; conditions: Homo sapiens, 72 h, read-out: IC50 (cell growth inhibition)
Summary of the method: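 Jurkat cells were grown in RPMI-1640 with 10% FBS, penicillin G (115 units/mL) and streptomycin (115 μg/mL). Cells were seeded at 8 × 10³ per well and held 18 h at 37 °C in 5% CO₂. Medium was then replaced with fresh medium containing the test compound (DMSO ≤0.25% final) at various concentrations for 72 h. Viability was read by MTT.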

MCF-7 cells [12] = assay: In vitro antiproliferative assay; type: cell-based, human; conditions: 3e vs 2e, 3b vs 2b

bovine brain tubulin, sequence (Q6B856 whole entry): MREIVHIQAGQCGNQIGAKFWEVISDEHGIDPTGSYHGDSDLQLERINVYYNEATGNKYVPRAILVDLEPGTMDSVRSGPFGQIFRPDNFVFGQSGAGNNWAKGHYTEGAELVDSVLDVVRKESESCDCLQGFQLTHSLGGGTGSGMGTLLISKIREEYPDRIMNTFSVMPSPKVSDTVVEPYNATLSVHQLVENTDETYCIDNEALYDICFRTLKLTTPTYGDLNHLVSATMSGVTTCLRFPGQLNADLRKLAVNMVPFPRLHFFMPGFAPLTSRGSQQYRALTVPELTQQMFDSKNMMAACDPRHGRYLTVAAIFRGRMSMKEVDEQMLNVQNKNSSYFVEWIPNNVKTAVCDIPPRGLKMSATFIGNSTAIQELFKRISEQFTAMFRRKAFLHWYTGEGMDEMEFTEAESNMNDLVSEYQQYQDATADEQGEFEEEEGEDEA
bovine brain tubulin, sequence (P81947 whole entry): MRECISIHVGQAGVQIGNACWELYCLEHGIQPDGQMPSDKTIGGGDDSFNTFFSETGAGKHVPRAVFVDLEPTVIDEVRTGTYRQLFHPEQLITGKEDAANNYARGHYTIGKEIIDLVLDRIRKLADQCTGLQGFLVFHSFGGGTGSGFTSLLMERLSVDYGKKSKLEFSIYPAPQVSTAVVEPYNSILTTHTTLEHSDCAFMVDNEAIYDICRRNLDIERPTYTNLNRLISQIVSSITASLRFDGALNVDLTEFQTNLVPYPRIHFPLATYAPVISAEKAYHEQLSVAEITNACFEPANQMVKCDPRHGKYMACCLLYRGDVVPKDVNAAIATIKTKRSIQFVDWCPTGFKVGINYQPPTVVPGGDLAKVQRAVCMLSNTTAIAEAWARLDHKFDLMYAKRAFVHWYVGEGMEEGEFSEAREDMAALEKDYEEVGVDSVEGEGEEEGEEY

For `CCOc1ccc(-c2sc(NC)nc2-c2cc(OC)c(OC)c(OC)c2)cc1` [3e, 5-(4-Ethoxyphenyl)-4-(3,4,5-trimethoxyphenyl)-N-methylthiazol-2-amine], the “fold more potent than 2-amino counterpart” value (HT-29 cells [1]) was 10 fold, the “cyclin B expression” value (cyclin B) was “slight decrease” and the “concentration at which G2/M accumulation was first observed” value (shortened to “concentration”) (HeLa cells [2]) was 31 nM. For the same compound, the IC50 [3] was 1.7 to 38 nM, the caspase-3 activation (caspase-3) was “clear activation of caspase-3” and the “cleavage of caspase-3 substrate PARP” value (caspase-3) was “cleavage of the caspase-3 substrate PARP”. The “induction of apoptotic (annexin-V positive) cells” value (HeLa cells [4]) was “Analogous behaviour but with a stronger effect”, the caspase-9 activation (caspase-9) was “did not induce activation of caspase-9” and the “effect on mitochondrial polarization and ROS production” value [5] was “did not cause mitochondrial depolarization; also recorded: only slightly affected”. The “caspase-2 activation (disappearance of uncleaved protein)” value (caspase-2) was “clear caspase-8 and caspase-2 activation” and the “caspase-8 activation (appearance of cleavage product)” value (caspase-8) was “clear caspase-8 and caspase-2 activation”.

`CC[C@]1(O)C[C@@H]2CN(CCc3c([nH]c4ccccc34)[C@@](C(=O)OC)(c3cc4c(cc3OC)N(C)[C@H]3[C@@](O)(C(=O)OC)[C@H](OC(C)=O)[C@]5(CC)C=CCN6CC[C@]43[C@@H]65)C2)C1` [Vinblastine] gave an IC50 (CEM^Vbl100 cells) of 205 ± 46 nM and an IC50 (CEM cells) of 0.8 ± 0.1 nM.

In the case of `COc1cc(-c2nc(N)sc2-c2ccc(C(F)(F)F)cc2)cc(OC)c1OC` [2c], the IC50 (HeLa cells [6]) is listed as 3.2 ± 0.4 nM, the IC50 (Jurkat cells [7]) is listed as 8.5 ± 1.2 nM and the IC50 (HT-29 cells [8]) is listed as 221 ± 50.2 nM. For the same compound, the IC50 (HL-60 cells) was 5.1 ± 1.1 nM, the IC50 (A549 cells; A549, mean ± SE, ref [12]) was 357 ± 65 nM and the IC50 (MCF-7 cells [9]) was 0.4 ± 0.1 nM.

In the case of `COc1ccc(-c2sc(N)nc2-c2cc(OC)c(OC)c(OC)c2)cc1` [2d], the IC50 (HeLa cells [6]) is listed as 2.3 ± 0.2 nM, the IC50 (Jurkat cells [7]) is listed as 2.1 ± 0.4 nM and the IC50 (HT-29 cells [8]) is listed as 11.7 ± 3.9 nM. The IC50 (HL-60 cells) was 3.2 ± 1.2 nM, the IC50 (A549 cells; A549, mean ± SE, ref [12]) was 20.2 ± 1.7 nM and the IC50 (MCF-7 cells [9]) was 60.9 ± 8.4 nM. It also gave an IC50 (bovine brain tubulin) of 1100 ± 70 nM.

In the case of `COc1cc(-c2nc(N)sc2-c2ccc3ccccc3c2)cc(OC)c1OC` [2a], the IC50 (HeLa cells [6]) is given as 1.6 ± 0.6 nM, the IC50 (Jurkat cells [7]) is given as 3.3 ± 0.9 nM and the IC50 (HT-29 cells [8]) is given as 23.9 ± 3.9 nM. The IC50 (HL-60 cells) was 2.7 ± 0.3 nM, the IC50 (A549 cells; A549, mean ± SE, ref [12]) was 3.8 ± 0.6 nM and the IC50 (MCF-7 cells [9]) was 51.2 ± 9.2 nM. It also gave an IC50 (bovine brain tubulin) of 740 ± 10 nM.

For `COc1cccc2c1C(=O)c1c(O)c3c(c(O)c1C2=O)C[C@@](O)(C(=O)CO)C[C@@H]3O[C@H]1C[C@H](N)[C@H](O)[C@H](C)O1` [Doxorubicin], the Resistance ratio (LoVo^Doxo cells) is listed as 109.6 and the IC50 (LoVo cells) is listed as 120 ± 30 nM.

In the case of `CC(=O)O[C@H]1C(=O)[C@@]2(C)[C@H]([C@H](OC(=O)c3ccccc3)[C@]3(O)C[C@H](OC(=O)[C@H](O)[C@@H](NC(=O)c4ccccc4)c4ccccc4)C(C)=C1C3(C)C)[C@]1(OC(C)=O)CO[C@@H]1C[C@@H]2O` [Taxol], the Resistance ratio (A549-T12 cells; IC50 A549-T12 / IC50 A549) is listed as 10.4, the IC50 (A549-T12 cells; read-out: IC50 (cell growth inhibition), A549-T12) is listed as 75.2 ± 12.5 nM and the IC50 (A549 cells; A549, ref [8]) is listed as 7.2 ± 0.1 nM.

In the case of `CCOc1ccc(-c2sc(N)nc2-c2cc(OC)c(OC)c(OC)c2)cc1` [2e], the IC50 (HeLa cells [6]) is given as 0.03 ± 0.005 nM, the IC50 (Jurkat cells [7]) is given as 0.14 ± 0.05 nM and the IC50 (HT-29 cells [8]) is given as 38.2 ± 11.4 nM. For the same compound, the IC50 (HL-60 cells) was 0.9 ± 0.3 nM, the IC50 (A549 cells; A549, mean ± SE, ref [12]) was 0.09 ± 0.01 nM and the IC50 (MCF-7 cells [9]) was 44 ± 6.3 nM. It also gave an IC50 (bovine brain tubulin) of 610 ± 50 nM.

For `COc1cc(-c2nc(N)sc2-c2ccc(C)cc2)cc(OC)c1OC` [2b], the IC50 (HeLa cells [6]) is given as 0.73 ± 0.2 nM, the IC50 (Jurkat cells [7]) is given as 3.9 ± 0.6 nM and the IC50 (HT-29 cells [8]) is given as 12.4 ± 5.1 nM. For the same compound, the IC50 (HL-60 cells) was 3.9 ± 1.1 nM, the IC50 (A549 cells; A549, mean ± SE, ref [12]) was 42.8 ± 5.7 nM and the IC50 (MCF-7 cells [9]) was 280 ± 69.8 nM. For the same compound, the IC50 (bovine brain tubulin) was 440 ± 10 nM.

In the case of `COc1cc(-c2nc(C)sc2-c2ccc3ccccc3c2)cc(OC)c1OC` [3k, 4-(3,4,5-Trimethoxyphenyl)-2-methyl-5-(naphthalen-2-yl)thiazole], the “concentration” value (HeLa cells [2]) is reported as 125 nM, the caspase-3 activation (caspase-3) is reported as “clear activation of caspase-3” and the “cleavage of caspase-3 substrate PARP” value (caspase-3) is reported as “cleavage of the caspase-3 substrate PARP”. For the same compound, the “induction of apoptotic (annexin-V positive) cells” value (HeLa cells [4]) was “significant induction of apoptotic cells”, the caspase-9 activation (caspase-9) was “did not induce activation of caspase-9” and the “effect on mitochondrial polarization and ROS production” value [5] was “only slightly affected”. For the same compound, the “concentration” value (Jurkat cells [10]) was 125 nM, the “caspase-2 activation (disappearance of uncleaved protein)” value (caspase-2) was “clear caspase-8 and caspase-2 activation” and the “caspase-8 activation (appearance of cleavage product)” value (caspase-8) was “clear caspase-8 and caspase-2 activation”.

In the case of `CNc1nc(-c2cc(OC)c(OC)c(OC)c2)c(-c2ccc(OC)cc2)s1` [3d, 4-(3,4,5-Trimethoxyphenyl)-5-(4-methoxyphenyl)-N-methylthiazol-2-amine], the “fold more potent than 2-amino counterpart” value (HT-29 cells [1]) is reported as 2 fold.

In the case of `COc1ccc(/C=C\c2cc(OC)c(OC)c(OC)c2)cc1O` [CA-4, Combretastatin A-4], the IC50 (Jurkat cells [11]) is reported as 5 ± 0.6 nM.

In the case of `CNc1nc(-c2cc(OC)c(OC)c(OC)c2)c(-c2ccc(C)cc2)s1` [3b, 4-(3,4,5-Trimethoxyphenyl)-N-methyl-5-p-tolylthiazol-2-amine], the “fold more potent than 2-amino counterpart” value (MCF-7 cells [12]) is reported as about 28 fold.
